For assay [1], the target named is Creatine kinase M-type (Homo sapiens) (UniProt P06732). Put plainly: Reaction rate of creatine kinase activity is determined at 100 mM concentration (relative to creatine).
The species named for assay [2] is Mus musculus. The experiment in a line: Average daily dose was determined in ob/ob mice(0). Format: functional.
Assay [3] deals with Mus musculus. Put plainly: Terminal blood glucose level was determined in ob/ob mice after oral administration for two weeks (control = 226+/-29). The class given is functional. The procedure, abridged: (§1)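 ob/ob mice on Purina 5015 chow, given drug as admixture in milled chow for 14 days. Intake measured from food-bowl weight change. Blood from retro-orbital sinus, heparinized, kept on ice and analyzed promptly. Blood glucose measured before and after treatment. Group sizes 8–15, housed at 21 °C on 12 h light–dark cycle; two-way ANOVA, Student–Newman–Keuls post hoc.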

Assay [4] is filed under the species Mus musculus. The experiment in a line: Initial body weight was determined in ob/ob mice (control=55+/-1). The class given is functional.
The subject of assay [5] is Mus musculus. Put plainly: Terminal body weight was determined in ob/ob mice after oral administration for two weeks (control = 53+/-1). The class given is functional.
Assay [6] has as its system Mus musculus. Put plainly: Terminal fat body weight was determined in ob/ob mice after oral administration for two weeks (control = 28+/-0.9). Format: functional.
Assay [7] has as its system Mus musculus. Put plainly: Terminal lean body weight was determined in ob/ob mice after oral administration for two weeks (control = 25+/-1). Format: functional.
For assay [8], the system named is Mus musculus. Put plainly: Average daily food consumption was determined in ob/ob mice after oral administration for two weeks (control = 90+/-3). The class given is functional.
The nature of assay [9]: Inhibition of creatine transport was assessed from Percent inhibition of [C14] creatine uptake. On the set-up: concentration or dose not given beside the values. The following applies: dose or concentration not given here. The class given is functional.
The species named for assay [10] is Mus musculus. The experiment in a line: Initial blood glucose level was determined in ob/ob mice (control=228+/-19). The class given is functional. The procedure, abridged:
as §1

Structures are written as SMILES. Where only a bound is given, the exact number is not on record here.

Sequence of Creatine kinase M-type (Homo sapiens) (P06732 whole entry): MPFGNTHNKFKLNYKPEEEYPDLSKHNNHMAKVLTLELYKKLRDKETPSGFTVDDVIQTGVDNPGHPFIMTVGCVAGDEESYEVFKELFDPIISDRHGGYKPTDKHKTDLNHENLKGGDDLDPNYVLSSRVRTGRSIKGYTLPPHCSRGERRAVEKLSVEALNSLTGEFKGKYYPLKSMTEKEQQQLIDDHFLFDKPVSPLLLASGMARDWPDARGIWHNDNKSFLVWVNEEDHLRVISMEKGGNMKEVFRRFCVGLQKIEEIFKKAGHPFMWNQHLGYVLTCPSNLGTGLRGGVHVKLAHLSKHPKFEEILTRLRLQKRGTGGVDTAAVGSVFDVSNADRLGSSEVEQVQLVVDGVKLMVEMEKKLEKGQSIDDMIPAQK

Usually inhibition stands for the share of the control response that was lost under treatment. `N=C(N)NCCC(=O)O` [OMPENACLID] showed a Reaction rate in [1] of 2.4. This compound registered a Dose in assay [2] of 377 mg/kg. The Blood glucose in [3] is 147 mg/dL; in assay [10] it was 229 mg/dL. The Body weight in [4] is 54 g; in assay [5] it was 48 g; in [6], less than 24 g; in assay [7], 24 g. The compound further came in with a Food intake in assay [8] of 75 g/kg. In assay [9], this compound had an inhibition of 97%.

(Values after ChEMBL document CHEMBL1134394, “Synthesis and biological activity of aminoguanidine and diaminoguanidine analogues of the antidiabetic/antiobesity agent 3-guanidinopropionic acid” (2001).)
